Measured values reported in ChEMBL document CHEMBL1145336, “1-aryl-3-(4-pyridine-2-ylpiperazin-1-yl)propan-1-one oximes as potent dopamine D4 receptor agonists for the treatment of erectile dysfunction” (J Med Chem, 2006).
The source made the active and inactive calls. The calls are words filed in the database; no cut-off is given here.

Columns and labels:
D(4) dopamine receptor [1] = biological target: T1, D(4) dopamine receptor (Homo sapiens, UniProt P21917); assay: Activity at human recombinant D4.4 receptor expressed in HEK293 cells by FLIPR assay; format: functional, cell-based
T1 sequence (P21917 whole entry): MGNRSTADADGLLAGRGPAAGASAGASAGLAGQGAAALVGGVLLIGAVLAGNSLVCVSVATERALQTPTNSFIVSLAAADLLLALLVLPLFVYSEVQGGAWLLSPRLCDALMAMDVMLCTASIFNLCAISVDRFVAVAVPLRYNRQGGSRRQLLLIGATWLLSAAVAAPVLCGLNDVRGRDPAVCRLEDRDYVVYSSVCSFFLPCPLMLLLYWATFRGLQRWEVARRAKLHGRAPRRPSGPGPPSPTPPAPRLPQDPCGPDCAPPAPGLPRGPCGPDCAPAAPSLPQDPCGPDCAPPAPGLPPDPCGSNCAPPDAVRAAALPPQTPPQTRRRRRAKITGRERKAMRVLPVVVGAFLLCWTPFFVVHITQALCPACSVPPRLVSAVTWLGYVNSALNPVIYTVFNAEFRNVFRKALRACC

D(4) dopamine receptor [2] = biological target: T1, D(4) dopamine receptor; assay: Displacement of [3H]A-369508 from human recombinant D4.4 receptor expressed in HEK293 cell membrane; format: cell membranes
Outline: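 Competition binding against the D4-selective agonist radioligand [3H]-A-369508, using membranes from HEK-293 cells engineered to express human D4.4. Mean values (SEM, n ≥ 4).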

Rattus norvegicus [3] = assay: Activity against penile erection in Wistar rat at 0.03 umol/kg, sc; format: functional
Outline: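 Male Wistar rats, dosed subcutaneously, were weighed and adapted to a red-lit testing room for 60 min; experiments ran between 9:00 a.m. and 3:00 p.m. Erections were counted by direct observation for 60 min after dosing. The share of animals with one or more erections was reported as incidence (percent), n = 8-30 rats.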

[4] = Bioavailability in rat at 1 mg/kg, po; format: ADME, organism-based; conditions: in vivo
Outline: (§1)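 Pharmacokinetics in rat and dog after a 1 mg/kg dose given subcutaneously or orally. Oral bioavailability (F, %), volume of distribution (Vβ, L/kg) and half-life (T1/2, h) were determined.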

[5] = Bioavailability in rat at 1 mg/kg, sc; format: ADME, organism-based; conditions: in vivo; outline: as §1
[6] = Half life in rat at 1 mg/kg, sc; format: ADME, organism-based; set-up: dose 1 mg/kg, route subcutaneous; conditions: in vivo; outline: as §1
[7] = Half life in rat at 1 mg/kg, po; format: ADME, organism-based; set-up: dose 1 mg/kg, route oral; conditions: in vivo; outline: as §1
Rattus norvegicus [8] = assay: Volume of distribution in rat at 1 mg/kg, sc; format: ADME, organism-based; set-up: dose 1 mg/kg, route subcutaneous; conditions: in vivo; outline: as §1
Canis familiaris [9] = assay: Volume of distribution in dog at 1 mg/kg, sc; format: ADME, organism-based, Canis lupus familiaris; set-up: dose 1 mg/kg, route subcutaneous; conditions: in vivo; outline: as §1
[10] = Half life in dog at 1 mg/kg, po; format: ADME, organism-based, Canis lupus familiaris; set-up: dose 1 mg/kg, route oral; conditions: in vivo; outline: as §1
[11] = Bioavailability in dog at 1 mg/kg, po; format: ADME, organism-based, Canis lupus familiaris; conditions: in vivo; outline: as §1
Mustela putorius furo = assay: Emetic activity in ferret at 0.03 to 3 umol/kg, sc; format: functional, organism-based
D(2) dopamine receptor [12] = biological target: T2, D(2) dopamine receptor (Homo sapiens, UniProt P14416); assay: Antagonist activity at human recombinant D2 receptor expressed in HEK293 cells by FLIPR assay; format: functional, cell-based
T2 sequence (P14416 whole entry): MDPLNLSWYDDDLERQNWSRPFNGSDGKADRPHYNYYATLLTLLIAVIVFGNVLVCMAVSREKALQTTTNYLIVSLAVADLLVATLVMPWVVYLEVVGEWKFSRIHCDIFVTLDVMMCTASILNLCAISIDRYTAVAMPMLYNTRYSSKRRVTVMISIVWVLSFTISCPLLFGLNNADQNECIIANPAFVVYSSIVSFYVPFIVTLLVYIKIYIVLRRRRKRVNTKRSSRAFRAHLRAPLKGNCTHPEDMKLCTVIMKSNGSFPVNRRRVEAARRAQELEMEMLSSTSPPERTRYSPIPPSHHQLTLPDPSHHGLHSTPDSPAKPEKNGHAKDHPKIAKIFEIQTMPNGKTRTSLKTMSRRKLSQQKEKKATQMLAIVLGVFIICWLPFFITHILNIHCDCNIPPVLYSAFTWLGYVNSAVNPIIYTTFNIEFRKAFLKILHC

Canis familiaris [13] = organism: Canis familiaris; assay: Prolongation of canine cardiac Purkinje fiber repolarization; format: functional, Canis lupus familiaris
Mus musculus [14] = assay: Lowering of hypoactivity in mouse at 10 umol/kg by Irvin test; format: functional, organism-based
Mus musculus [15] = assay: Lowering of piloerection in mouse at 10 umol/kg by Irvin test; format: functional, organism-based
Mus musculus [16] = assay: Lowering of ptosis in mouse at 10 umol/kg by Irvin test; format: functional, organism-based
Mus musculus [17] = assay: Lowering of hypothermia in mouse at 10 umol/kg by Irvin test; format: functional, organism-based
D(2) dopamine receptor [18] = biological target: T2, D(2) dopamine receptor; assay: Agonist activity at human recombinant D2 receptor expressed in HEK293 cells by FLIPR assay; format: functional, cell-based
Outline: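 Calcium flux (FLIPR) in HEK-293 cells coexpressing recombinant human D2L with chimeric Gqo5. Efficacy is the maximal response relative to 10 µM dopamine (100%). EC50 is the concentration giving half-maximal stimulation. Values are means (SEM, n ≥ 3).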

D(2) dopamine receptor [19] = biological target: T2, D(2) dopamine receptor; assay: Displacement of [125I]PIPAT from human recombinant D2L receptor expressed in HEK293 cells

Q: Which results are given for `CO/N=C(\CCN1CCN(c2ccccn2)CC1)c1ccc(Cl)cc1`?
A: EC50 (D(4) dopamine receptor [1]): 37.6 nM; Ki (D(4) dopamine receptor [2]): 38.2 nM; Activity (Rattus norvegicus [3]): 85%; bioavailability [4]: 16.3%; bioavailability [5]: 94.8%; half-life [6]: 1.9 h; half-life [7]: 2.3 h; Vbeta (Rattus norvegicus [8]): 4.3 L/kg; Vbeta (Canis familiaris [9]): 4.8 L/kg; half-life [10]: 6.2 h; bioavailability [11]: 39.8%; Activity (Mustela putorius furo): inactive; IC50 (D(2) dopamine receptor [12]): > 10000 nM; Activity (Canis familiaris [13]): 14.7%; Activity (Mus musculus [14]): Active; Activity (Mus musculus [15]): Active; Activity (Mus musculus [16]): Active; Activity (Mus musculus [17]): Active; EC50 (D(2) dopamine receptor [18]): > 10000 nM; Ki (D(2) dopamine receptor [19]): 63.8 nM
